The values below come from ChEMBL document CHEMBL2169781, “Discovery and biological evaluation of a novel class of dual microsomal prostaglandin E2 synthase-1/5-lipoxygenase inhibitors based on 2-[(4,6-diphenethoxypyrimidin-2-yl)thio]hexanoic acid” (J Med Chem, 2011).

As usually defined, the IC50 is the concentration needed to halve the response being measured.

The target in series [1] is T1, Polyunsaturated fatty acid 5-lipoxygenase (Homo sapiens, UniProt P09917).
T1 sequence (P09917 whole entry): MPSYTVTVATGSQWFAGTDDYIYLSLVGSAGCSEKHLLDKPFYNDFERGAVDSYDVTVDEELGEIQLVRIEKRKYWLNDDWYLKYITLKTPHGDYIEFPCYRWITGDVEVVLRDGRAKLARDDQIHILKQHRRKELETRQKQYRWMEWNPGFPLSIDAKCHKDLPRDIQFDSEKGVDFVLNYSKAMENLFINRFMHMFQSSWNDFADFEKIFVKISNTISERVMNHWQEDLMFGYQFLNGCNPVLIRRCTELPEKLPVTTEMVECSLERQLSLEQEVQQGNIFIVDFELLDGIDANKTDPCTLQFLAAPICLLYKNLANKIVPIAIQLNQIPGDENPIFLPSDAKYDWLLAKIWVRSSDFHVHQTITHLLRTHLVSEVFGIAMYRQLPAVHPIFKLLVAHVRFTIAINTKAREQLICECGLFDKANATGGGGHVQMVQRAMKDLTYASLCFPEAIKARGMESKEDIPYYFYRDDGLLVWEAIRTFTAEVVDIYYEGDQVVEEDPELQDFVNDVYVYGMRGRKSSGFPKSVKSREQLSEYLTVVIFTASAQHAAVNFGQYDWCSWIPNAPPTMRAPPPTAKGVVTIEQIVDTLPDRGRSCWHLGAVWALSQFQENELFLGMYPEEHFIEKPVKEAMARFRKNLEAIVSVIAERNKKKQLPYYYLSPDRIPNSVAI
The experiment in a line: Inhibition of human recombinant 5-lipoxygenase-mediated product formation from arachidonic acid after 5 to 10 mins by HPLC analysis. The gist of the method: (§1)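 Human 5-LO expressed in E. coli BL21 (pT3-5LO) at 37 °C, purified and used at once. Enzyme (0.5 μg/mL in PBS/EDTA with 1 mM ATP) preincubated with compound 5–10 min at 4 °C, prewarmed 30 s at 37 °C, started with 2 mM CaCl₂ + 20 μM AA (±1 μM 13(S)-HpODE), 10 min at 37 °C, stopped with cold methanol, products by HPLC.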

Series [2] concerns the target T1, Polyunsaturated fatty acid 5-lipoxygenase. Briefly: Inhibition of 5-lipoxygenase-mediated 5(S)-H(p)ETE formation in A23187-stimulated human PMNL incubated 10 mins prior to A23187 challenge.
In a further series the target is T2, Prostaglandin E synthase (Homo sapiens, UniProt O14684).
T2 sequence (O14684 whole entry): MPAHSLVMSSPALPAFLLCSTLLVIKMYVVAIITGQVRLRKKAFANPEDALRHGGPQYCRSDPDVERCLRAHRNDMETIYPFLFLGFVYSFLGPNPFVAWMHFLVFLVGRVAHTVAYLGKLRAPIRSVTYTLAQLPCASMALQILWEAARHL
The experiment in a line: Inhibition of mPGES-1 in human IL-1beta-stimulated A549 cell microsomes assessed as reduction of PGE2 formation from PGH2 after 15 mins by RP-HPLC analysis. Further details: species or system Microsome. The gist of the method:
(§2)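 A549 cells in DMEM with 2% FCS for 16 h, induced with IL-1β (1 ng/mL) for 72 h, homogenized. Microsomal pellet (174 000 × g) diluted in 0.1 M potassium phosphate pH 7.4 with 2.5 mM glutathione, given compound or DMSO for 15 min. PGH₂ added (20 μM final), 1 min at 4 °C, stopped with FeCl₂/citric acid. PGE₂ by SPE and RP-HPLC (UV 195 nm), 11β-PGE₂ internal standard. Tested up to 10 μM; IC₅₀ reported only above 50% inhibition at 10 μM.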

Series [3] concerns the target T3, Prostaglandin E synthase (Homo sapiens) (UniProt O14684).
T3 sequence (whole entry): T2 sequence (O14684 whole entry)
Briefly: Inhibition of mPGES-1 in human IL-1beta-stimulated A549 cell microsomes assessed as residual activity by measuring reduction of PGE2 formation from PGH2 at 10 uM after 15 mins by RP-HPLC analysis. Particulars: Microsome. The gist of the method: as §2

In series [4] the target is Prostaglandin G/H synthase 2 (Homo sapiens) (UniProt P35354). The experiment in a line: Inhibition of human recombinant COX-2 mediated formation of 12-HHT from arachidonic acid assessed as remaining activity at 10 uM after 5 mins by HPLC analysis.
Series [5] is described as follows: Cytotoxicity in human polymorphonuclear leukocytes assessed as cell viability at 10 uM after 30 mins by MTT assay. A general note: Tetrazolium dyes change colour on reduction, which living cells bring about.
Series [6] deals with Prostaglandin G/H synthase 1 (Ovis aries) (UniProt P05979). The experiment in a line: Inhibition of ovine COX-1 mediated formation of 12-HHT from arachidonic acid assessed as remaining activity at 10 uM after 5 mins by HPLC analysis.
Series [7] deals with T4, Polyunsaturated fatty acid 5-lipoxygenase (Homo sapiens) (UniProt P09917).
T4 sequence (whole entry): T1 sequence (P09917 whole entry)
Briefly: Inhibition of human recombinant 5-lipoxygenase-mediated product formation from arachidonic acid assessed as remaining activity at 10 uM after 5 to 10 mins by HPLC analysis. The gist of the method: as §1

The target in series [8] is T1, Polyunsaturated fatty acid 5-lipoxygenase. Briefly: Inhibition of 5-lipoxygenase-mediated 5(S)-H(p)ETE formation in fMLP-stimulated human PMNL incubated 10 mins prior to fMLP challenge.

Consider `CCCCC(Sc1nc(OCCC2CCCCC2)cc(OCCC2CCCCC2)n1)C(=O)O` (centres undefined), for which the IC50 amounted to 9 µM in series [1], 800 nM in series [2] and 2400 nM at Prostaglandin E synthase.

For `CCCCC(Sc1nc(OCCc2ccccc2)cc(OCCc2ccccc2)n1)C(=O)O` (centres undefined), the IC50 is 4.7 µM in series [1], 600 nM in [2] and 1200 nM on Prostaglandin E synthase.

For `CCCCC(Sc1nc(OCCC(C)C)cc(OCCC(C)C)n1)C(=O)O` (centres undefined), the IC50 in series [1] was 6.8 µM; in series [2], 1200 nM; on Prostaglandin E synthase it was more than 10000 nM. For the same compound, in series [3], the Activity was 54.5%.

Consider `CCCCC(Sc1nc(OCCc2ccc(C)cc2)cc(OCCc2ccc(C)cc2)n1)C(=O)O` (centres undefined), for which the IC50 in series [1] stood at 3.1 µM; in [2] it was 500 nM; on Prostaglandin E synthase, 900 nM.

Regarding `CCCCC(Cc1ccc(OCCc2ccccc2)c(OCCc2ccccc2)c1)C(=O)O` (centres undefined), the Activity in series [4] was 86.4%; in series [5] it was “Non-toxic”; in [6], 95.8%; in series [7] it was 54%. Also, the figures for the IC50 (in series [1]; in series [2]; at Prostaglandin E synthase) were more than 10 µM, 6000 nM and 2700 nM, respectively.

Take `CCCCC(Sc1nc(OCCC2CCCC2)cc(OCCC2CCCC2)n1)C(=O)O` (centres undefined): the IC50 was 6.8 µM in [1], 4000 nM in series [2] and more than 10000 nM at Prostaglandin E synthase. In addition, in [3], the Activity is 90%.

Consider `CCCCC(Sc1nc(OCCc2ccsc2)cc(OCCc2ccsc2)n1)C(=O)O` (centres undefined), for which the IC50 was found to be 9.3 µM in [1], 600 nM in series [2] and 6500 nM on Prostaglandin E synthase.

As for `CCCCC(Sc1nc(OCCCc2ccccc2)cc(OCCCc2ccccc2)n1)C(=O)O` (centres undefined), the IC50 in [1] came to 2.7 µM; in series [2], 900 nM; on Prostaglandin E synthase, 2200 nM.

Turning to `CCCCC(Sc1nc(OCCC2CC2)cc(OCCC2CC2)n1)C(=O)O` (centres undefined), the IC50 stood at 9.3 µM in series [1], 1200 nM in series [2] and 9600 nM at Prostaglandin E synthase.

Consider `CCCCC(Sc1nc(OCCC2CCCCCC2)cc(OCCC2CCCCCC2)n1)C(=O)O` (centres undefined), for which the IC50 is more than 10 µM in series [1], 2400 nM in [2] and more than 10000 nM at Prostaglandin E synthase. Further, the Activity in series [3] came to 62.4%; in series [7], 53.8%.

Turning to `CCC(Sc1nc(OCCc2ccccc2)cc(OCCc2ccccc2)n1)C(=O)O` (centres undefined), the IC50 in series [1] was 9 µM; on Prostaglandin E synthase, 7300 nM; in series [8], 2800 nM.

`CCCC/C(=C\c1cc(OCCc2ccccc2)cc(OCCc2ccccc2)c1)C(=O)O`: the Activity was 81.4% in series [4], “Non-toxic” in [5], 81.4% in series [6] and 62.7% in [7]. Moreover, the results for the IC50 (in [1]; in series [2]; on Prostaglandin E synthase) were more than 10 µM, 700 nM and 2800 nM, respectively.

In the case of `CCCCC(Sc1nc(OCCc2ccc(C#N)cc2)cc(OCCc2ccc(C#N)cc2)n1)C(=O)O` (centres undefined), the IC50 in [1] was found to be 6.6 µM; in series [2], 700 nM; at Prostaglandin E synthase it was 5900 nM.

For the compound `CCCCC(Sc1nc(OCc2ccccc2)cc(OCc2ccccc2)n1)C(=O)O` (centres undefined), the IC50 in series [1] stood at 5 µM; at Prostaglandin E synthase, 3800 nM; in series [8] it was 1800 nM.

Take `CCCCC(Sc1cc(OCCc2ccccc2)cc(OCCc2ccccc2)c1)C(=O)O` (centres undefined): the Activity in [4] was 110%; in [5], “Non-toxic”; in [6], 71.3%. For the same compound, the IC50 is 7.2 µM in series [1], 800 nM in series [2] and 4600 nM on Prostaglandin E synthase.

For `CCCCC(Cc1cccc(OCCc2ccccc2)c1OCCc1ccccc1)C(=O)O` (centres undefined), the Activity is 89.6% in [4], “Non-toxic” in series [5] and 66.1% in series [6]. Further, the figures for the IC50 (in [1]; in [2]; at Prostaglandin E synthase) were 4.9 µM, 2100 nM and 3900 nM, respectively.

For the compound `CCCCC(Sc1nc(OCCc2ccc(C(F)(F)F)cc2)cc(OCCc2ccc(C(F)(F)F)cc2)n1)C(=O)O` (centres undefined), the results for the IC50 (in series [1]; in [2]; on Prostaglandin E synthase) were 2.2 µM, 500 nM and 1900 nM, respectively.

On to `CCCCC(Sc1nc(OCCCCc2ccccc2)cc(OCCCCc2ccccc2)n1)C(=O)O` (centres undefined), for which the IC50 in series [1] was found to be 2.2 µM; in [2] it was 700 nM; on Prostaglandin E synthase, 900 nM.

For `CCCCC(Cc1cc(OCCc2ccccc2)ccc1OCCc1ccccc1)C(=O)O` (centres undefined), the Activity in series [4] is 66.5%; in series [5], “Non-toxic”; in series [6], 63.8%; in series [7] it was 65.5%. The IC50 in [1] was more than 10 µM; on Prostaglandin E synthase, 2400 nM; in series [8] it was 900 nM.

On to `O=C(O)CSc1nc(OCCc2ccccc2)cc(OCCc2ccccc2)n1`, for which the IC50 is more than 10 µM in series [1], 7600 nM in series [2] and more than 10000 nM at Prostaglandin E synthase. Besides, in series [7], the Activity came to 57%.

With `O=C(O)C(Sc1nc(OCCc2ccccc2)cc(OCCc2ccccc2)n1)c1ccccc1` (centres undefined), the IC50 in series [1] is 4.9 µM; on Prostaglandin E synthase it was 1200 nM; in series [8], 800 nM.

As to `CCCCC(Sc1nc(OCCc2ccc([N+](=O)[O-])cc2)cc(OCCc2ccc([N+](=O)[O-])cc2)n1)C(=O)O` (centres undefined), the IC50 worked out at 2.8 µM in series [1], 500 nM in series [2] and 3700 nM at Prostaglandin E synthase.

Regarding `CCCC/C(=C\c1cc(OCCC2CCCCC2)ccc1OCCC1CCCCC1)C(=O)O`, the Activity in series [4] is 123%; in series [5], “Non-toxic”; in series [6], 76.4%; in series [7], 73%. In addition, the IC50 was more than 10 µM in [1], 800 nM in series [2] and 3400 nM at Prostaglandin E synthase.

Turning to `CCCC/C(=C\c1cc(OCCc2ccccc2)ccc1OCCc1ccccc1)C(=O)O`, the Activity in series [4] is 94.4%; in series [5] it was “Non-toxic”; in series [6] it was 68%; in series [7], 78.2%. The IC50 in [1] is more than 10 µM; at Prostaglandin E synthase, 1500 nM; in series [8] it was 900 nM.

In the case of `CCCC/C(=C\c1cccc(OCCc2ccccc2)c1OCCc1ccccc1)C(=O)O`, the Activity in series [4] is 113%; in series [5] it was “Non-toxic”; in [6], 86.8%; in series [7], 91.3%. The IC50 in series [1] is more than 10 µM; on Prostaglandin E synthase, 1100 nM; in [8] it was 800 nM.

Take `CCCCC(Cc1cc(OCCc2ccccc2)cc(OCCc2ccccc2)c1)C(=O)O` (centres undefined): the Activity in series [4] is 78.4%; in series [5] it was “Non-toxic”; in [6] it was 78.7%; in series [7] it was 80.3%. In addition, the IC50 was more than 10 µM in [1], 4700 nM in series [2] and 2400 nM on Prostaglandin E synthase.

Take `CCCC/C(=C\c1cc(OCc2ccc(C(F)(F)F)cc2)ccc1OCc1ccc(C(F)(F)F)cc1)C(=O)O`: the Activity in series [4] was 102%; in series [5] it was “Non-toxic”; in series [6], 82.6%; in series [3], 55.1%. Besides, the IC50 in [1] was 4.4 µM; in [2], 200 nM; at Prostaglandin E synthase, more than 10000 nM.
